Assay results from ChEMBL document CHEMBL1649552 (2009).

Assays:
Type in all cases: functional
Enterococcus faecium = experiment: Antibacterial activity against Enterococcus faecium by CLSI M100-S17 method
Streptococcus agalactiae [1] = experiment: Antibacterial activity against Streptococcus agalactiae assessed as susceptible isolates by CLSI M100-S17 method
In short: (§1)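 CLSI broth microdilution on clinical isolates, using frozen in-house-prepared panels of test and comparator agents. MICs were read after 20 to 24 h incubation at 35°C in ambient air. Susceptible/intermediate categories were assigned by CLSI M100-S17 guidelines.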

Streptococcus agalactiae [2] = experiment: Antibacterial activity against Streptococcus agalactiae by CLSI M100-S17 method
Streptococcus pyogenes [3] = experiment: Antibacterial activity against Streptococcus pyogenes assessed as resistant isolates by CLSI M100-S17 method
In short: (§2)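 Clinical isolates were tested by CLSI broth microdilution in frozen, in-house-prepared 96-well panels of the test agent and comparator agents. MICs were read and classed as susceptible, intermediate or resistant using CLSI M100-S17 breakpoints. The value is the share of isolates in each category.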

Staphylococcus aureus [4] = experiment: Antibacterial activity against methicillin-resistant Staphylococcus aureus assessed as resistant isolates by CLSI M100-S17 method
Streptococcus agalactiae [5] = experiment: Antibacterial activity against Streptococcus agalactiae assessed as intermediate isolates by CLSI M100-S17 method; in short: as §1
Streptococcus agalactiae [6] = experiment: Antibacterial activity against Streptococcus agalactiae assessed as resistant isolates by CLSI M100-S17 method; in short: as §2
Staphylococcus aureus [7] = experiment: Antibacterial activity against methicillin-susceptible Staphylococcus aureus by CLSI M100-S17 method
Staphylococcus aureus [8] = experiment: Antibacterial activity against methicillin-resistant Staphylococcus aureus by CLSI M100-S17 method
[9] = system: Staphylococcus epidermidis; experiment: Antibacterial activity against methicillin-susceptible Staphylococcus epidermidis by CLSI M100-S17 method
Staphylococcus aureus [10] = experiment: Antibacterial activity against methicillin-resistant Staphylococcus aureus assessed as intermediate isolates by CLSI M100-S17 method
[11] = system: Staphylococcus epidermidis; experiment: Antibacterial activity against methicillin-resistant Staphylococcus epidermidis by CLSI M100-S17 method
Streptococcus pyogenes [12] = experiment: Antibacterial activity against Streptococcus pyogenes assessed as susceptible isolates by CLSI M100-S17 method; in short: as §1
Staphylococcus aureus [13] = experiment: Antibacterial activity against methicillin-susceptible Staphylococcus aureus assessed as resistant isolates by CLSI M100-S17 method
[14] = system: Staphylococcus epidermidis; experiment: Antibacterial activity against methicillin-susceptible Staphylococcus epidermidis assessed as susceptible isolates by CLSI M100-S17 method
Staphylococcus aureus [15] = experiment: Antibacterial activity against methicillin-resistant Staphylococcus aureus assessed as susceptible isolates by CLSI M100-S17 method
[16] = system: Staphylococcus epidermidis; experiment: Antibacterial activity against methicillin-susceptible Staphylococcus epidermidis assessed as intermediate isolates by CLSI M100-S17 method
[17] = system: Staphylococcus epidermidis; experiment: Antibacterial activity against methicillin-susceptible Staphylococcus epidermidis assessed as resistant isolates by CLSI M100-S17 method
Enterococcus faecalis = experiment: Antibacterial activity against Enterococcus faecalis by CLSI M100-S17 method
Staphylococcus aureus [18] = experiment: Antibacterial activity against methicillin-susceptible Staphylococcus aureus assessed as intermediate isolates by CLSI M100-S17 method
Staphylococcus aureus [19] = experiment: Antibacterial activity against methicillin-susceptible Staphylococcus aureus assessed as susceptible isolates by CLSI M100-S17 method
Streptococcus pyogenes [20] = experiment: Antibacterial activity against Streptococcus pyogenes assessed as intermediate isolates by CLSI M100-S17 method; in short: as §1
[21] = system: Staphylococcus epidermidis; experiment: Antibacterial activity against methicillin-resistant Staphylococcus epidermidis assessed as resistant isolates by CLSI M100-S17 method
[22] = system: Staphylococcus epidermidis; experiment: Antibacterial activity against methicillin-resistant Staphylococcus epidermidis assessed as susceptible isolates by CLSI M100-S17 method

**Q.** Which MIC50 (Enterococcus faecium) does the source give for `CCC[C@@H]1C[C@@H](C(=O)N[C@@H]([C@H]2O[C@H](SC)[C@H](O)[C@@H](O)[C@H]2O)[C@H](C)Cl)N(C)C1` [CLINDAMYCIN] here?
**A.** Its MIC50 is > 8 µg/mL.

**Q.** And the MIC90 (Enterococcus faecium)?
**A.** The MIC90 was > 8 µg/mL.

**Q.** What about the Activity (Streptococcus agalactiae [1]) of the same compound?
**A.** Its Activity is 85.2%.

**Q.** What about the MIC50 (Streptococcus agalactiae [2]) of the same compound?
**A.** The MIC50 was ≤ 0.06 µg/mL.

**Q.** And the MIC90 (Streptococcus agalactiae [2])?
**A.** The MIC90 was > 8 µg/mL.

**Q.** What about the Activity (Streptococcus pyogenes [3]) of the same compound?
**A.** Its Activity is 2.7%.

**Q.** What about the Activity (Staphylococcus aureus [4]) of the same compound?
**A.** Its Activity is 61.8%.

**Q.** What about the Activity (Streptococcus agalactiae [5]) of the same compound?
**A.** The Activity was 2.3%.

**Q.** And the Activity (Streptococcus agalactiae [6])?
**A.** The Activity was 12.5%.

**Q.** And the MIC50 (Staphylococcus aureus [7])?
**A.** The MIC50 was ≤ 0.12 µg/mL.

**Q.** And the MIC90 (Staphylococcus aureus [7])?
**A.** Its MIC90 is ≤ 0.12 µg/mL.

**Q.** And the MIC50 (Staphylococcus aureus [8])?
**A.** The MIC50 was > 8 µg/mL.

**Q.** And the MIC90 (Staphylococcus aureus [8])?
**A.** The MIC90 was > 8 µg/mL.

**Q.** What about the MIC50 [9] of the same compound?
**A.** The MIC50 was ≤ 0.12 µg/mL.

**Q.** And the MIC90 [9]?
**A.** Its MIC90 is > 8 µg/mL.

**Q.** What about the Activity (Staphylococcus aureus [10]) of the same compound?
**A.** Its Activity is 0.3%.

**Q.** What about the MIC50 [11] of the same compound?
**A.** Its MIC50 is > 8 µg/mL.

**Q.** What about the Activity (Streptococcus pyogenes [12]) of the same compound?
**A.** Its Activity is 97.3%.

**Q.** What about the Activity (Staphylococcus aureus [13]) of the same compound?
**A.** Its Activity is 8.6%.

**Q.** And the Activity [14]?
**A.** The Activity was 61.1%.

**Q.** What about the Activity (Staphylococcus aureus [15]) of the same compound?
**A.** The Activity was 37.9%.

**Q.** And the Activity [16]?
**A.** The Activity was 0%.

**Q.** What about the Activity [17] of the same compound?
**A.** The Activity was 38.9%.

**Q.** What about the MIC50 (Enterococcus faecalis) of the same compound?
**A.** The MIC50 was > 8 µg/mL.

**Q.** What about the MIC90 (Enterococcus faecalis) of the same compound?
**A.** The MIC90 was > 8 µg/mL.

**Q.** What about the Activity (Staphylococcus aureus [18]) of the same compound?
**A.** Its Activity is 0.4%.

**Q.** And the Activity (Staphylococcus aureus [19])?
**A.** Its Activity is 91%.

**Q.** What about the Activity (Streptococcus pyogenes [20]) of the same compound?
**A.** Its Activity is 0%.

**Q.** And the Activity [21]?
**A.** The Activity was 90%.

**Q.** And the Activity [22]?
**A.** Its Activity is 10%.
